Source: the array DNA melting data of Ke et al. (doi:10.1101/2024.01.08.574731)

Legend:
[1] = melting temperature; fluorescence melt of hairpins on a sequencing array, two-state fit, raised by 9.35 °C to match UV melts; conditions: sodium 0.088 M
Method in brief: (§1)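 With Cy3 and quencher oligos annealed, library hairpins on a sequenced MiSeq flow cell were imaged for Cy3 fluorescence in 50 mM Na-HEPES pH 8.0, 25 mM NaCl, in 2.5 °C steps up to 60 °C. Melting temperature and folding enthalpy were derived from bootstrapped two-state fits of signals normalised to pre-quench Cy3 and to control constructs. Four replicates were combined by inverse variance, with fitted temperatures raised by 9.35 °C to match UV melts.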

[2] = folding enthalpy; higher = less favourable; fluorescence melt of hairpins on a sequencing array, two-state fit; conditions: sodium 0.088 M
Method in brief: as §1

Sequence | Tm [1] | folding enthalpy [2]
CGTACGGAAACGTGCACG ((((((....)))..))) | 36.2 °C | -14.5 kcal/mol
CGTAGGCGGAAACGCACG (((..(((....)))))) | 42.1 °C | -15.1 kcal/mol
CGTCAACGGAAACGTACG (((..(((....)))))) | 35.6 °C | -11.4 kcal/mol
CGTCACGGAAACGTTACG (((.(((....))).))) | 45.3 °C | -31.2 kcal/mol
CGTCCCGGAAACGGAACG (((.(((....))).))) | 47.5 °C | -26.3 kcal/mol
CGTCCCGGAAACGGTACG (((.(((....))).))) | 47.2 °C | -29.1 kcal/mol
CGTCCGGAAACGGAGACG ((((((....)))..))) | 45.3 °C | -21.4 kcal/mol
CGTCCGGAAACGGCACG ((((((....))).))) | 47.6 °C | -22.5 kcal/mol
CGTCGCGGAAACGCCACG (((.(((....))).))) | 45.1 °C | -33.1 kcal/mol
CGTCGCGGAAACGCTACG (((.(((....))).))) | 49.3 °C | -28.9 kcal/mol
CGTCTCGGAAACGAAACG (((.(((....))).))) | 38.5 °C | -32.4 kcal/mol
CGTCTGCGGAAACGCACG (((..(((....)))))) | 38.7 °C | -12.2 kcal/mol
CGTGAGAAATCACG (((((....))))) | 50.8 °C | -25.8 kcal/mol
CGTGAGCGGAAACGCACG (((..(((....)))))) | 45.9 °C | -22.2 kcal/mol
CGTGCCGGAAACGGAACG (((.(((....))).))) | 55.9 °C | -37.7 kcal/mol
CGTGCCGGAAACGGTACG (((.(((....))).))) | 60.3 °C | -32.4 kcal/mol
CGTGCGGAAACGCATACG ((((((....)))..))) | 44.9 °C | -15.4 kcal/mol
CGTGCGGAAACGCCAACG ((((((....)))..))) | 39.4 °C | -19.2 kcal/mol
CGTGCGGAAACGCCGACG ((((((....)))..))) | 44.5 °C | -15.6 kcal/mol
CGTGCGGAAACGCGTACG ((((((....)))..))) | 48.6 °C | -26.1 kcal/mol
CGTGCGGAAACGCTCACG ((((((....)))..))) | 39.9 °C | -18.3 kcal/mol
CGTGCGGAAACGCTGACG ((((((....)))..))) | 42.5 °C | -21.2 kcal/mol
CGTGGCCGGAAACGGACG (((..(((....)))))) | 44.2 °C | -10.8 kcal/mol

Sequence | Tm [1] | folding enthalpy [2]
CGTTACGGAAACGTACG (((.(((....)))))) | 45.4 °C | -26.3 kcal/mol
CGTTAGAAATAACG (((((....))))) | 37 °C | -20.5 kcal/mol
CGTTCCGGAAACGGCACG (((.(((....))).))) | 48.5 °C | -34.9 kcal/mol
CGTTCCGGAAACGGGACG (((.(((....))).))) | 57.6 °C | -42.9 kcal/mol
CGTTCCGGAAACGGTACG (((.(((....))).))) | 50 °C | -31.5 kcal/mol
CGTTCGAAAGAACG (((((....))))) | 58.2 °C | -30.6 kcal/mol
CGTTCGGAAACGAATACG ((((((....)))..))) | 36.7 °C | -19.2 kcal/mol
CGTTGCCGGAAACGGACG (((..(((....)))))) | 44.3 °C | -13.3 kcal/mol
CGTTGCGGAAACGCCACG (((.(((....))).))) | 49.5 °C | -29.8 kcal/mol
CGTTTACGGAAACGTACG (((..(((....)))))) | 40.1 °C | -19.2 kcal/mol
CGTTTCCGGAAACGGACG (((..(((....)))))) | 49.3 °C | -17.1 kcal/mol
CGTTTCGGAAACGAGACG (((.(((....))).))) | 49.1 °C | -24.9 kcal/mol
CGTTTCGGAAACGATACG (((.(((....))).))) | 45.6 °C | -33.6 kcal/mol
CTAGGGAAACCTAG (((((....))))) | 39.4 °C | -17.2 kcal/mol
CTCAGGAAACTGAG (((((....))))) | 46.3 °C | -22.6 kcal/mol
CTCCTGAAAAGGAG (((((....))))) | 51.2 °C | -20.3 kcal/mol
CTGATGAAAATCAG (((((....))))) | 43.4 °C | -22 kcal/mol
CTGCGGAAACGCAG (((((....))))) | 61.8 °C | -31.6 kcal/mol
CTTACGAAAGTAAG (((((....))))) | 49.2 °C | -19.3 kcal/mol
GAAAAACGAAAGTTCTTC (((.(((....))).))) | 28.2 °C | -13.4 kcal/mol
GAAAACCGAAAGGTCTTC (((.(((....))).))) | 35.8 °C | -18.9 kcal/mol
GAAAACGAAAGTTGCTTC ((((((....)))..))) | 33.1 °C | -19.8 kcal/mol
GAAAAGCCGAAAGGCTTC (((..(((....)))))) | 36.8 °C | -7.3 kcal/mol

Sequence | Tm [1] | folding enthalpy [2]
GAAAAGGCGAAAGCCTTC (((..(((....)))))) | 38.9 °C | -9.06 kcal/mol
GAAAAGGGAAACCTTTCC (.(((((....))))).) | 27.7 °C | -13.9 kcal/mol
GAAAATGAAAATTTTC ((((((....)))))) | 38.6 °C | -23.1 kcal/mol
GAAAATGGAAACATTTCC (.(((((....))))).) | 28.6 °C | -17 kcal/mol
GAAACAGAAATGTTTC ((((((....)))))) | 45.9 °C | -28.5 kcal/mol
GAAACCCCGAAAGGGTTC (((..(((....)))))) | 35.7 °C | -14 kcal/mol
GAAACCGAAAGGTGGTTC ((((((....)))..))) | 32.3 °C | -11.8 kcal/mol
GAAACCGAAAGGTTCTTC ((((((....)))..))) | 54.4 °C | -22.5 kcal/mol
GAAACCGAAAGGTTTTC ((((((....))).))) | 50.6 °C | -17.3 kcal/mol
GAAACCGGAAACAGTTTC (((((.(....).))))) | 30.8 °C | -25 kcal/mol
GAAACCGGAAACGATTTC ((((.((....)).)))) | 34 °C | -28.9 kcal/mol
GAAACCGGAAACGGTTTC (((((((....))))))) | 65.7 °C | -39 kcal/mol
GAAACGGGAAACTGTTTC (((((.(....).))))) | 44.9 °C | -27.5 kcal/mol
GAAACTGAAAAGTTTC ((((((....)))))) | 50.4 °C | -31.5 kcal/mol
GAAAGACGAAAGTCCTTC (((.(((....))).))) | 32.8 °C | -15.6 kcal/mol
GAAAGAGCGAAAGCTTTC (((..(((....)))))) | 32.5 °C | -13.8 kcal/mol
GAAAGCCCGAAAGGGTTC (((..(((....)))))) | 27.9 °C | -10.6 kcal/mol
GAAAGCGAAAGCTGTTTC ((((((....)))..))) | 32 °C | -9.68 kcal/mol
GAAAGCGAAAGCTTGTTC ((((((....)))..))) | 36.8 °C | -12.5 kcal/mol
GAAAGCGGAAACGTTTTC ((((.((....)).)))) | 42.4 °C | -30.5 kcal/mol
GAAAGGAAACTTTC (((((....))))) | 30.4 °C | -16.9 kcal/mol
GAAAGGGCGAAAGCCTTC (((..(((....)))))) | 24.8 °C | -9.82 kcal/mol
GAAAGGGGAAACCCTCTC ((.((((....)))).)) | 26.8 °C | -17.3 kcal/mol

Sequence | Tm [1] | folding enthalpy [2]
GAAAGTGGAAACGCTTTC (((((.(....).))))) | 44.2 °C | -27.6 kcal/mol
GAAATACGAAAGTACTTC (((.(((....))).))) | 29.5 °C | -15.7 kcal/mol
GAAATCCGAAAGGAATTC (((.(((....))).))) | 40.9 °C | -28.1 kcal/mol
GAAATCGGAAACGACTTC (((.(((....))).))) | 32.4 °C | -24.8 kcal/mol
GAAATCGGAAACGGTTTC ((((.((....)).)))) | 46.5 °C | -31.6 kcal/mol
GAAATGAAAATTTC (((((....))))) | 30.1 °C | -12.2 kcal/mol
GAAATGCGAAAGCACTTC (((.(((....))).))) | 40.7 °C | -17.1 kcal/mol
GAAATGCGAAAGCATTC (((.(((....)))))) | 45.6 °C | -10.9 kcal/mol
GAAATGGCGAAAGCCTTC (((..(((....)))))) | 23 °C | -7.87 kcal/mol
GAAATGGGAAACCATTTC (((((((....))))))) | 53.9 °C | -37.5 kcal/mol
GAACAAGAAATTGTTC ((((((....)))))) | 45.1 °C | -26.4 kcal/mol
GAACACGAAAGTGATTC ((((((....))).))) | 37.2 °C | -18.1 kcal/mol
GAACACGAAAGTGCGTTC ((((((....)))..))) | 31.2 °C | -13 kcal/mol
GAACACGAAAGTGTCTTC ((((((....)))..))) | 52.8 °C | -24.3 kcal/mol
GAACACGAAAGTGTGTTC ((((((....)))..))) | 50 °C | -17.8 kcal/mol
GAACACGGAAACGTGTCC (.(((((....))))).) | 45.2 °C | -11.2 kcal/mol
GAACATGGAAACGTGTTC (((((.(....).))))) | 44.8 °C | -40.1 kcal/mol
GAACCCGAAAGGGACTTC ((((((....)))..))) | 42.9 °C | -20.2 kcal/mol
GAACCCGAAAGGGATTC ((((((....))).))) | 46.4 °C | -14.4 kcal/mol
GAACCCGAAAGGGCTTTC ((((((....)))..))) | 33.8 °C | -10.4 kcal/mol
GAACCCGAAAGGGTCTTC ((((((....)))..))) | 61.9 °C | -22.8 kcal/mol
GAACCTGGAAACAGGTCC (.(((((....))))).) | 40.9 °C | -15.9 kcal/mol
GAACCTGGAAACAGGTTC (((((((....))))))) | 65.5 °C | -36.9 kcal/mol
